Reference: ChEMBL document CHEMBL1151981, “Bioactive pyridine-N-oxide disulfides from Allium stipitatum” (J Nat Prod, 2009)
Values after ≈ are worked out from the molar mass of the structure shown. Active and inactive are the calls of the source. No cut-off for these calls is given here.

Experiments:
[1] = tested on: Mycobacterium tuberculosis; experiment: Antibacterial activity against Mycobacterium bovis BCG after 14 days by spot-culture growth inhibition assay; assay type: functional; details: variant bovis BCG, 336 h
How it was run: (§1)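 Mid-exponential cultures (BCG rotated in 7H9/ADC/Tween 80; H37Rv standing in 7H9/OADC/Tween 80) diluted to 10³ cells/mL. 5 µL spotted onto 7H10 agar with 10% OADC containing compound at 0.01, 0.1, 0.5, 1 and 5 µg/mL. Incubated at 37 °C for 14 days. MIC taken as lowest concentration with no growth; no-compound well as growth control.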

[2] = tested on: Mycobacterium tuberculosis; experiment: Antibacterial activity against Mycobacterium bovis BCG at 0.01 to 5 ug/ml after 14 days by spot-culture growth inhibition assay; assay type: functional, organism-based; details: variant bovis BCG; how it was run: as §1

Compound | MIC [1] [µg/mL] | Activity [2]
CSSc1cccc[n+]1[O-] | 0.1 (≈ 0.577 µM) | Active
CSCSSc1cccc[n+]1[O-] | 0.1 (≈ 0.456 µM) | Active
